# The source made the active and inactive calls. The rule behind the calls is not given here.
# Target: T1, Estrogen receptor (Rattus norvegicus) (UniProt P06211+Q62986)
# Experiment: Relative binding affinity (RBA) for estrogen receptor in rat uterine cytosol compared to [3H]estradiol; No binding
# Conditions: Uterus
# Method in brief: (§1)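 Competitive binding: rat uterine cytosol incubated 30 min at 18 °C with 5 × 10⁻⁹ [³H]estradiol, alone or with increasing competitor (10⁻⁹ to 10⁻⁵ M). Unlabeled estradiol serves as the reference competitor for relative binding affinity.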
row,relative binding affinity (RBA),Compound
1,inactive,CC[C@@H](c1ccc(O)cc1)[C@H](CCCN[C@H]1C[C@H](O[C@H]2C[C@](O)(C(C)=O)Cc3c(O)c4c(c(O)c32)C(=O)c2c(OC)cccc2C4=O)O[C@@H](C)[C@H]1O)c1ccc(O)cc1

# Target: T1, Estrogen receptor (Rattus norvegicus)
# Experiment: Relative binding affinity (RBA) for estrogen receptor of rat uterine cytosol compared to [3H]estradiol
# Type: protein assay
# Conditions: not given
# Method in brief: as §1
row,Compound,relative binding affinity (RBA)
1,CC[C@@H](c1ccc(O)cc1)[C@H](CCCC(=O)Oc1c(Cl)c(Cl)c(Cl)c(Cl)c1Cl)c1ccc(O)cc1,0.3
2,CCCCCCCC[C@H](c1ccc(O)cc1)[C@@H](CC)c1ccc(O)cc1,0.2
3,CCCC[C@H](c1ccc(O)cc1)[C@@H](CC)c1ccc(O)cc1,10
4,CC[C@@H](c1ccc(O)cc1)[C@H](CCCC(=O)N(CC)CC)c1ccc(O)cc1,1
5,CC[C@@H](c1ccc(O)cc1)[C@H](CCCC(=O)O)c1ccc(O)cc1,0.1
6,CC[C@@H](c1ccc(O)cc1)[C@H](CCCCOC(=O)NCCCl)c1ccc(O)cc1,1
7,CC[C@@H](c1ccc(O)cc1)[C@H](CCCC(=O)Oc1ccc(Cl)cc1)c1ccc(O)cc1,0.3

# The next lines start with the values.
row,relative binding affinity (RBA),Compound
1,3,CC[C@@H](c1ccc(O)cc1)[C@H](CCCCCl)c1ccc(O)cc1
2,1.5,CC[C@@H](c1ccc(O)cc1)[C@H](CCCCI)c1ccc(O)cc1
3,1.8,CC[C@@H](c1ccc(O)cc1)[C@H](CCCCOS(C)(=O)=O)c1ccc(O)cc1
4,1.2,CCOCCCC[C@H](c1ccc(O)cc1)[C@@H](CC)c1ccc(O)cc1
5,1.5,CC[C@@H](c1ccc(O)cc1)[C@H](CCCCO)c1ccc(O)cc1

# Reference: ChEMBL document CHEMBL1124602, “Diethylstilbestrol-linked cytotoxic agents: synthesis and binding affinity for estrogen receptors” (J Med Chem, 1989)
